Published values of several laboratories.
Each line is one published result; the experiments were not run side by side.
Target: Rhodopsin kinase GRK1 (GRK1, Homo sapiens, UniProt Q15835)
One construct used (Q15835 1-563): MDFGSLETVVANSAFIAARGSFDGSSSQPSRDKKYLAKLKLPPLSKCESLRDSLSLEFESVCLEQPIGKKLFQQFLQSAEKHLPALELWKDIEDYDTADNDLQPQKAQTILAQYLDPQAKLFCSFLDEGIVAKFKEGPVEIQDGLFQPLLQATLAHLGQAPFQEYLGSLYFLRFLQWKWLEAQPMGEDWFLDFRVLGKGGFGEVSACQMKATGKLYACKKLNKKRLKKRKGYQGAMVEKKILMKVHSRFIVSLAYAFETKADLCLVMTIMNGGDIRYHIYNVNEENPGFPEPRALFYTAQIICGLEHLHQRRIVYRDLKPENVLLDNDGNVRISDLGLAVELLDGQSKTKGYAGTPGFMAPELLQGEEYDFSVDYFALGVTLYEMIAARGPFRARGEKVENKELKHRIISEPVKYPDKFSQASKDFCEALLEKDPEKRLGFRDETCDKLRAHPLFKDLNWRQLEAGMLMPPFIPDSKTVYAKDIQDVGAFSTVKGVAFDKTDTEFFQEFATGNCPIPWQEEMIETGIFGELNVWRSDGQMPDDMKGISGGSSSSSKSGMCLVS

O=C(Nc1c[nH]nc1C(=O)NC1CCNCC1)c1cc(F)cc(F)c1 — remaining binding (binding; competition with immobilised ligand; 1 µM): 83%
Nc1ncc2c(n1)-c1c([nH]c3ccc(C#CC4CC4)cc13)CCCC2 — remaining binding (binding; competition with immobilised ligand; 1 µM): 90%
CNC(=O)[C@@H]1CC[C@@H](n2c(-c3ccc4cnccc4c3)nc3ccc(C(=O)NCc4cccc(C(N)=O)c4)cc32)C1 — remaining binding (binding; competition with immobilised ligand; 1 µM): 67%
CN(CCCC(F)(F)F)c1nccc(-c2cnn3ncccc23)n1 — remaining binding (binding; 1 µM): 100%
Cc1cnc(Nc2ccc(C(=O)N3CCC(N4CCCC4)CC3)cc2)nc1-c1cc2ccccc2s1 — remaining binding (binding; competition with immobilised ligand; 1 µM): 64%
CC(=O)N1CCC(c2ccc(C(=O)NC3=NCCN3)cc2C(F)(F)F)CC1 — remaining binding (cell-free assay; competition with immobilised ligand; 1 µM): 95%
C[C@H]1CCN(c2nccc(-c3cnn4ncccc34)n2)C1 — remaining binding (binding; 1 µM): 74%
c1cncc(-c2cccc(Nc3nccc(NC4CCCCC4)n3)c2)c1 — remaining binding (binding; competition with immobilised ligand; 10 µM): 44%
CC1=C(C#N)C(c2ccc3c(c2)c(NC(=O)c2ccccc2C)nn3C)C(C#N)=C(C)N1 — remaining binding (cell-free assay; competition with immobilised ligand; 1 µM): 88%
C[C@@H](c1ccc(-n2cnc3c(N)ncnc32)cc1)N1CCc2nn(C)c(Cc3ccccc3)c2C1=O — remaining binding (binding; competition with immobilised ligand; 0.1 µM): 76%
F[C@@H]1CCN(c2nccc(-c3cnn4ncccc34)n2)C1 — remaining binding (binding; 1 µM): 100%
Cn1cc(Cl)c2c(Oc3c(F)cc(Nc4cc(Cl)nc(N)n4)cc3F)ccnc21 — remaining binding (cell-free assay; competition with immobilised ligand; 0.1 µM): 92%
c1cnn2ncc(-c3ccnc(N4CCC45COC5)n3)c2c1 — remaining binding (binding; 1 µM): 61%
C[C@@]1(Cc2ccc(C#N)cc2)C(=O)N(c2cc(Cl)cc(Cl)c2)c2ncc(C(=O)NC3(c4nc(C5CCC5)no4)CC3)n21 — remaining binding (cell-free assay; competition with immobilised ligand; 1 µM): 100%
O=C(c1ccc(Nc2nccc(-c3cc4ccccc4s3)n2)cc1)N1CCC(N2CCCC2)CC1 — remaining binding (binding; competition with immobilised ligand; 1 µM): 93%
CS(=O)(=O)N1CCCC(NC(=O)[C@H](CCC2CCCCC2)NC(=O)c2ccc(CNc3ncnc4c3nnn4-c3ccccc3)cc2)C1 (stereo partly shown) — remaining binding (cell-free assay; competition with immobilised ligand; 0.1 µM): 94%
N[C@@H]1CCN(c2nccc(-c3cnn4ncccc34)n2)C1 — remaining binding (binding; 1 µM): 100%
C=CC(=O)N1CCC(C(=O)NCC(=O)N2CCN(c3nc(-c4cnc(N)nc4C(F)F)nc(N4CCOCC4)n3)CC2)CC1 — remaining binding (binding; competition with immobilised ligand; 1 µM): 67%
CS(=O)(=O)c1cc(C2(NC(=O)c3cncc4c3cnn4-c3ccc(F)cc3)CC2)ccn1 — remaining binding (cell-free assay; competition with immobilised ligand; 1 µM): 87%
